Test results published in ChEMBL document CHEMBL1138746, “Indolebutylamines as selective 5-HT(1A) agonists” (J Med Chem, 2004).

Columns and labels:
D(3) dopamine receptor = D(3) dopamine receptor (Homo sapiens, UniProt P35462); test: Inhibition of dopamine D3 receptor
D(2) dopamine receptor = D(2) dopamine receptor (Rattus norvegicus, UniProt P61169); test: Displacement of [3H]spiperone from dopamine D2 receptor of rat striatal membranes; assay type: cell membranes, Membrane
Procedure, shortened: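 Rat striatal membranes (0.3–1.0 mg protein/mL) were incubated with 0.1 nM [3H]spiperone in Tris-HCl buffer (pH 7.1) containing 120 mmol/L NaCl, 5 mmol/L KCl, 1 mmol/L CaCl2, 1 mmol/L MgCl2 and 0.1% ascorbic acid, at 37 °C for 15 min. Bound ligand was separated by filtration with three ice-cold washes. Nonspecific binding was defined with 1 mmol/L (+)-butaclamol. IC50 (50% inhibition of binding) came from 5–10 concentrations, each in triplicate.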

[1] = biological target: T1, Adrenergic receptor alpha-1 (Homo sapiens, UniProt P35348+P25100+P35368); test: Inhibition of Alpha-1 adrenergic receptor; assay type: protein assay
T1 sequence (P35348 whole entry): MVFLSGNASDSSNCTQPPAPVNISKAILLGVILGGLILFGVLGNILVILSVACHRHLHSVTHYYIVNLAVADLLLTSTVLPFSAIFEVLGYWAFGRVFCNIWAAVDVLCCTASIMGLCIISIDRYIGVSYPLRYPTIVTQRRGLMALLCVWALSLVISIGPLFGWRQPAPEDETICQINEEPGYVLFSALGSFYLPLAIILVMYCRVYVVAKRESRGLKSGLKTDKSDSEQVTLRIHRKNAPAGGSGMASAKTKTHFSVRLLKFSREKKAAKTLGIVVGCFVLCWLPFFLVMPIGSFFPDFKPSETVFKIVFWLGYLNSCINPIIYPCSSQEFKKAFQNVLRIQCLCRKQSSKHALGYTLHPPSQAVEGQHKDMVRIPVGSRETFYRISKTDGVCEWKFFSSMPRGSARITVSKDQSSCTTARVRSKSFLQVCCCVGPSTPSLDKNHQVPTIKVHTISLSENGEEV
T1 sequence (P25100 whole entry): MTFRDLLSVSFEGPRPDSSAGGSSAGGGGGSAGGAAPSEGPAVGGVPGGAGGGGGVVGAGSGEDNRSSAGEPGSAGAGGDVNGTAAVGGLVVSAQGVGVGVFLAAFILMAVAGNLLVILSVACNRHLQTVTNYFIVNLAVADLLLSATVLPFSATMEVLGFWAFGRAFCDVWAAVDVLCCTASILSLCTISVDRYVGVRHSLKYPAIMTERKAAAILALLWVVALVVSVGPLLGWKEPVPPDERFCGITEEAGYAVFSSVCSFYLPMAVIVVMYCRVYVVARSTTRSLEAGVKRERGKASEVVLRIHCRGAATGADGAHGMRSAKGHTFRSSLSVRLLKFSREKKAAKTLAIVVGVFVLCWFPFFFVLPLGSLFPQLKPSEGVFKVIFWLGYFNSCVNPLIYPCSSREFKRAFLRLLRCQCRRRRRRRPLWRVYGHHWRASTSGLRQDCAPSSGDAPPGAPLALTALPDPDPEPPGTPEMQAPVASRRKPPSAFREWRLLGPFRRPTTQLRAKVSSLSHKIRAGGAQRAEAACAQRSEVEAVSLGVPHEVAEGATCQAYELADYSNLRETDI
T1 sequence (P35368 whole entry): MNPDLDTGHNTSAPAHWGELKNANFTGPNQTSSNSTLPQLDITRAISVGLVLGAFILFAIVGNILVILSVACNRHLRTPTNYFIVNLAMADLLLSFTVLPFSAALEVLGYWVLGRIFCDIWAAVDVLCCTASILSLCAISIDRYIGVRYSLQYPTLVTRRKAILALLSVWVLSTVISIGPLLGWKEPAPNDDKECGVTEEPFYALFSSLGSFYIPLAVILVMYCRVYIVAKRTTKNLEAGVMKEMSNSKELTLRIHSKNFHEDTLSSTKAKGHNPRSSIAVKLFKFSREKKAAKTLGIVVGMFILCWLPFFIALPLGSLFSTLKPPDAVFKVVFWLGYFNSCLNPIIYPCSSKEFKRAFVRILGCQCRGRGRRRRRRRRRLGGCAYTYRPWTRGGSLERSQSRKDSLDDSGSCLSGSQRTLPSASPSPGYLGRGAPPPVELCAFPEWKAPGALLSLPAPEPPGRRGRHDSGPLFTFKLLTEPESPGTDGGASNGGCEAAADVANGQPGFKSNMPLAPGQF

[2] = biological target: T2, 5-hydroxytryptamine receptor 1A (Rattus norvegicus, UniProt P19327); test: Inhibition of 8-OH DPAT bindign to rat hydroxytryptamine 1A receptor in hippocampal membranes
T2 sequence (P19327 whole entry): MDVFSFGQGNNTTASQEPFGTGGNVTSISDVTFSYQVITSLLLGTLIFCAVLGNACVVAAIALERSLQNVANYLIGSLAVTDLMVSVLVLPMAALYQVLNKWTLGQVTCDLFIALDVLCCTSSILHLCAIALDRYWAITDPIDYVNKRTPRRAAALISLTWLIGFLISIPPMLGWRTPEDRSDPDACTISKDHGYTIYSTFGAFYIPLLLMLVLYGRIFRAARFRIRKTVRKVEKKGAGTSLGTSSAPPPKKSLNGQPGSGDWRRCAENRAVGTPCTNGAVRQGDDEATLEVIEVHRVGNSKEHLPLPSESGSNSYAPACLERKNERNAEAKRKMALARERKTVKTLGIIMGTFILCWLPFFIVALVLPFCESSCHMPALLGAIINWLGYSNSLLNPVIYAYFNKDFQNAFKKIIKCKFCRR

D(4) dopamine receptor = biological target: T3, D(4) dopamine receptor (Homo sapiens, UniProt P21917); test: Inhibition of dopamine D4 receptor
T3 sequence (P21917 whole entry): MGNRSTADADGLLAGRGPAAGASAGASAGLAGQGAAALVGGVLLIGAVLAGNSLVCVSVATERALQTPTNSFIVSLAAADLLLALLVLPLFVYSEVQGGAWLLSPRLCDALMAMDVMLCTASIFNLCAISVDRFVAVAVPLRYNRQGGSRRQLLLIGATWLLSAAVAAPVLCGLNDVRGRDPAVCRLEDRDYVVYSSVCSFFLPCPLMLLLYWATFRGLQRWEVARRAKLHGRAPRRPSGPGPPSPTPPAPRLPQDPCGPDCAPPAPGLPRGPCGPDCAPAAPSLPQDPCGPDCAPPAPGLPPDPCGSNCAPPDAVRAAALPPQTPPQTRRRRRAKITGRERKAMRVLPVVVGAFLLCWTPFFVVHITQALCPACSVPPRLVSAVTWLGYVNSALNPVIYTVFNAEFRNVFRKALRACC

Sequence of D(2) dopamine receptor (P61169 whole entry): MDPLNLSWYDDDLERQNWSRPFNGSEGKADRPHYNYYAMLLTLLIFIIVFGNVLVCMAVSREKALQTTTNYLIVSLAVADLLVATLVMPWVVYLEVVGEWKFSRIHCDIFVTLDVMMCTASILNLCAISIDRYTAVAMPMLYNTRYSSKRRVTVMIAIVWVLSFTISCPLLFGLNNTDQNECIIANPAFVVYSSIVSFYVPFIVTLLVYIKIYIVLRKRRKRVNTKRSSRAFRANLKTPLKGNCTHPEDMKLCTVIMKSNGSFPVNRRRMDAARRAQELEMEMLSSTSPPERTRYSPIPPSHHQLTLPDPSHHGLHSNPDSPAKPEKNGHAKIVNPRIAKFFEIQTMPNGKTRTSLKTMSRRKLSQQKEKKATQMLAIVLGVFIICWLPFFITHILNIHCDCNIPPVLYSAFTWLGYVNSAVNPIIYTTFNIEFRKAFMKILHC
Sequence of D(3) dopamine receptor (P35462 whole entry): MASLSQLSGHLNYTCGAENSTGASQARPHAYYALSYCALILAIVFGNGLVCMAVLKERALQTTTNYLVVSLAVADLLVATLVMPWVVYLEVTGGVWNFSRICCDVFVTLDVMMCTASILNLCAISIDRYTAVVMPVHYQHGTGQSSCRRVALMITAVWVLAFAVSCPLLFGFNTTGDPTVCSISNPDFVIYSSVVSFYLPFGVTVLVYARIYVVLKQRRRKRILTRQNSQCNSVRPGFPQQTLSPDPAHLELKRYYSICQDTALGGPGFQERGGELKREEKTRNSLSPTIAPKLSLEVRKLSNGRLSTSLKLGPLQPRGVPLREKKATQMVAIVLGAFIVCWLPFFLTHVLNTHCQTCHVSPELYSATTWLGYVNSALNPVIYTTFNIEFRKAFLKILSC

O=C1c2ccccc2S(=O)(=O)N1CCCCN1CCN(c2ncccn2)CC1 [IPSAPIRONE]
IC50 (D(3) dopamine receptor): 1200 nM | IC50 (D(2) dopamine receptor): 2900 nM | IC50 [1]: 500 nM | IC50 [2]: 8.2 nM | IC50 (D(4) dopamine receptor): 1800 nM
